# Source: PubChem BioAssay (several laboratories)
# Sampled rows, rich in hits. Any-hit rate of the full collection: about 1%.
# TLR4 MyD88 comp = inhibitors of TLR4-MyD88 association in cells, primary screen, cell-based, HeLa CL3-4, BLA complementation, FRET ratio; Toll-like receptor 4 (Homo sapiens) + Myeloid differentiation primary response protein …; HeLa CL3-4 TLR4/MyD88 BLA complementation; inhibition, % at 8.4 µM; 200,000 tested, 0.18% active; AID 861, 2007; in the data active = inhibition above about 25%;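 note: 0% = vehicle and 100% = reference inhibitor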
# Hsp70 act = Hsp70 transcriptional activators, primary screen, cell-based, HeLa, Hsp70 promoter luciferase, luminescence, 10 µM; HeLa Hsp70 promoter luciferase reporter; scaled: vehicle 0, proteasome-inhibitor control 100%; activation, % at 10 µM; 200,000 tested, 0.04% active; AID 1203, 2008;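 active = activation above the mean across all tested compounds plus 3 SD, cutoff set per campaign, cut at about 5.5% in these data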;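 note: 100% = MG132 at 30 µM as the positive control and 0% = DMSO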
# b-catenin transl = modulators of beta-catenin nuclear translocation, primary screen, imaging, HeLa cells, immunofluorescence, high-content; nuclear translocation activity, % at 5 µM; AID 1665, 2009; 190,000 tested, 0.3% active;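 active = nuclear translocation activity above 50% at 5 µM, with a well cell count of 50 or more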;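 note: per-cell ratio of nuclear to cytoplasmic median beta-catenin stain intensity; plate controls were DMSO negative control for no effect and GSK-3 inhibitor IX positive control for full effect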
#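 Test system: human HeLa cell line; Doses: 5 µM primary, 0.02–20 µM confirmation; Incubation: 24 h compound exposure, 37°C; Detection: beta-catenin immunofluorescence imaging with DAPI; Read-out: beta-catenin nuclear/cytoplasmic ratio, % activation.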
# NOD2-RIPK2 inh = NOD2-RIPK2 binding disruptors in cells, primary screen, fluorescence, CHO cells, BLA complementation. CCF4 ratio. inhibition, % at 4.98 µM. 360,000 tested, 0.38% active. AID 624267, 2012; in the data active = inhibition above about 21%;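 note: 0% = vehicle only and 100% = reference blocker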
# TLR9-MyD88 block = inhibitors of TLR9-MyD88 association in cells, primary screen, cell-based, CHO, BLA complementation, fluorescence; 340,000 tested, 0.21% active; Toll-like receptor 9 (Homo sapiens) + Myeloid differentiation primary response protein …; CCF4 FRET ratio; AID 504734, 2011; inhibition, % at 4.98 µM;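 active = inhibition above the mean over all tested compounds plus 3 SD, cut at about 21% in these data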;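 note: 0% = DMSO only wells and 100% = clavulanate BLA inhibitor control wells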
# MT stabilizer = microtubule stabilizers in HeLa cells, primary screen, imaging, high-content imaging; HeLa tubulin immunostaining HCS, 24 h; share of cells brighter than vehicle mean+2SD; % tubulin-high responders, % at 10 µM; 200,000 tested, 0.83% active; AID 2205, 2009;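 active = plate Z-score above 3 for both tubulin-high and condensed-nucleus cell shares, with cell loss under 80%, at 10 µM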;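 note: anti alpha tubulin signal scored within the nucleus-defined area of each cell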
# TLR4 MyD88 cnf = TLR4-MyD88 association inhibitors, retest, confirmation, cell-based, HeLa CL3-4, BLA complementation, FRET ratio | shares compounds with TLR4 MyD88 comp | inhibition, % at 8.4 µM | 350 tested, 50% active | CCF4 FRET ratio;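 active = mean inhibition across three repeat runs above about 25% carried over from the earlier screen, limit read from the data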;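 note: plate controls were DMSO only for no effect and clavulanic acid blocking BLA at full dose for full effect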
# BLA inh HeLa = beta-lactamase inhibition flagged in TLR4-MyD88 counter-screen. shares compounds with TLR4 MyD88 comp. AID 1237. inhibition, % at 8.4 µM. HeLa BLA reporter, CCF4 FRET ratio. 350 tested, 63% active;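 active = mean inhibition over three repeats above about 26% taken from the earlier screen, limit read from the data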;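 note: HeLa cells stably expressing beta-lactamase reporter as counterscreen for TLR4-MyD88 inhibitors; 0% = DMSO and 100% = clavulanic acid full inhibition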
# * marks the source's active call; other numbers are inactive results; nt = no result shown.
SMILES,TLR4 MyD88 comp,Hsp70 act,b-catenin transl,NOD2-RIPK2 inh,TLR9-MyD88 block,MT stabilizer,TLR4 MyD88 cnf,BLA inh HeLa
CC(C)(C)c1cc(NC(=O)c2cccnc2)no1,27*,0,0,-10,0,3,7,0
Cc1cccc(CS(=O)(=O)c2nnc([C@H](Cc3ccccc3)NC(=O)OC(C)(C)C)o2)c1,5,0,nt,65*,11,1,nt,nt
COc1ccc(CNC(=O)NC2CCCCC2)cc1,-2,0,-4,-4,-9,3,nt,nt
c1cc2c(cc1C1CCCCC1)c1c3n2CCN=C3CCC1,27*,0,16,1,4,3,19,41*
CN1/C(=C\C(=O)c2cccnc2)C(C)(C)c2ccccc21,15,0,1,-4,7,2,nt,nt
Cc1ccc2nc(-c3ccc(NC(=S)NC(=O)C(C)C)cc3)sc2c1,4,0,-1,2,-2,2,nt,nt
NC(=O)CSc1nc2scc(-c3ccco3)c2c(=O)n1-c1ccccc1,-6,0,-4,3,-27,3,nt,nt
Cc1ccc(-n2ncc3c(NCc4ccco4)ncnc32)cc1C,-3,0,0,-11,3,9.4*,nt,nt
CN(c1ccccc1)c1nccc(=O)[nH]1,nt,nt,nt,-5,0,nt,nt,nt
CCCCC(=O)Nc1sc2c(c1C(=O)OCC)CCC(C=O)=C2Cl,26*,0,2,9,19,3,38*,45*
CCOC(=O)C1=C(CSc2nc(-c3ccccc3)ccc2C#N)OC(N)=C(C#N)C1c1ccc(OC)cc1 (stereo unspecified),26*,0,-4,17,7,2,15,24
Cc1cc(Nc2ccc(Cl)cc2)n(-c2ccccc2)n1,13,0,-2,10,7,1,nt,nt
CCN=C1NN=C(c2cc(C)n(CCc3ccccc3)c2C)CS1,4,0,nt,-6,-4,2,nt,nt
CCNc1nc(OC)nc(SCC(=O)Nc2ccccc2)n1,-3,0,24,-5,-2,13*,nt,nt
C=C[C@]1(C)C[C@@H](OC(=O)CSCCN(CC)CC)[C@]2(C)C(C)CC[C@]3(CCC(=O)[C@H]32)[C@@H](C)[C@@H]1O (stereo partly specified),nt,nt,nt,-17,1,nt,nt,nt
Cc1ccc(C)c(N2N=C(C(=O)OCC(=O)N(C)c3ccccc3)CCC2=O)c1,nt,nt,nt,-7,9,nt,nt,nt
O=[N+]([O-])c1ccc(NN=Cc2ccccc2)nc1,nt,nt,nt,14,4,nt,nt,nt
CC(C)(C)C(=O)Cn1ncc(Br)c(Br)c1=O,36*,0,0,11,17,5,17,5
COc1cc(C(=O)N2CCN(c3cccc(C)c3C)CC2)cc(OC)c1OC,10,0,64*,3,-4,13,nt,nt
CCC1(C)OCC(Cn2c3ccccc3c3ccccc32)O1 (stereo unspecified),-2,0,63*,nt,nt,5,nt,nt
Cc1ccc(N=C2NC(=O)/C(=C/c3cccn3C)S2)cc1,nt,nt,65*,6,-2,nt,nt,nt
Cc1cc(NC(=O)COC(=O)c2ccc(S(=O)(=O)N3CCCc4ccccc43)cc2)no1,-4,0,70*,-12,2,35*,nt,nt
Cc1cccc(NC(=O)CSCC(=O)Nc2sccc2C#N)c1,nt,nt,nt,-4,-8,nt,nt,nt
Cc1cccc(C(=O)OCC(=O)c2csc(N3CCCCC3)n2)c1[N+](=O)[O-],nt,nt,nt,0,4,nt,nt,nt
CCCCCCCn1c2c(c(=N)c3ccccc31)CCC2,28*,0,0,7,-11,7,30*,34*
SMILES,TLR4 MyD88 comp,Hsp70 act,b-catenin transl,NOD2-RIPK2 inh,TLR9-MyD88 block,MT stabilizer,TLR4 MyD88 cnf,BLA inh HeLa
COc1cccc(-c2ccc3c(N)c(C(=O)NC4CC4)sc3n2)c1,nt,nt,-2,5,12,nt,nt,nt
Cc1cc(/C=C2\SC(=S)NC2=O)c(C)n1-c1cccc(O)c1,nt,nt,-6,1,-3,nt,nt,nt
COc1ccc(/C=N/NC(=O)CCSc2nc3ccccc3s2)cc1,-2,0,131*,-1,1,29*,nt,nt
O=C1COc2ccc(C(=O)COC(=O)c3cnc(Cl)c(Cl)c3)cc2N1,28*,0,-2,-9,0,5,27*,-3
O=C(CSc1nnc(CNC(=O)c2c(F)cccc2Cl)o1)c1ccccc1,27*,0,-3,5,3,3,0,7
O=c1c2ccccc2nc(/C=C/c2c[nH]c3ccccc23)n1CCO,26*,0,-1,4,-5,4,-4,6
COc1ccc(CC(=O)n2nc(-c3ccc(Cl)cc3)nc2NCc2ccco2)cc1,16,0,-4,3,-7,28*,nt,nt
Cc1ccc(S(=O)(=O)c2nc(S(C)(=O)=O)sc2N2CCC(C)CC2)cc1,nt,nt,nt,-2,-14,nt,nt,nt
O=C1O[C@@H](c2ccccc2)C[C@@H](O)[C@H](O)CCCc2ccccc21,nt,nt,nt,-2,nt,nt,nt,nt
CC1=CC(C)(C)N(S(=O)(=O)c2ccc(F)cc2)c2ccc(C)cc21,-5,0,33,-6,-4,24*,nt,nt
CC1CC(C)CN(CC(O)COCc2ccccc2F)C1 (stereo unspecified),nt,nt,nt,5,-16,nt,nt,nt
Cc1nn(-c2ccccc2)c(C)c1NC(=O)COc1ccc2ccccc2c1,-5,0,1,49*,8,2,nt,nt
O=C(N/N=C/c1cc(Cl)ccc1O)C(=O)Nc1ccccc1OC(F)(F)C(F)F,27*,1,1,8,7,7,7,20
O=C(CSc1nc2scc(-c3ccco3)c2c(=O)n1-c1ccccc1)N1CCOCC1,30*,0,nt,2,-6,4,2,9
CCCC(=O)Nc1ccc(NC(=S)NC(=O)c2ccccc2[N+](=O)[O-])cc1,-1,0,nt,7,-2,10*,nt,nt
